Measurements as given in ChEMBL document CHEMBL4052683, “The discovery of benzoxazine sulfonamide inhibitors of NaV1.7: Tools that bridge efficacy and target engagement” (Bioorg Med Chem Lett, 2017).

Columns and labels:
[1] = Cmax in rat at 10 mg/kg, po by LC-MS/MS method; type: ADME, organism-based; design: dose 10 mg/kg, route oral; details: in vivo
Rattus norvegicus = test: Analgesic activity in Sprague-Dawley rat model of formalin-induced nociception behavior assessed as reduction in formalin-evoked paw flinching at 10 to 100 mg/kg, po; type: functional, organism-based
Method in brief: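 Sprague Dawley rats got 10, 30 or 100 mg/kg PO in 30% (w/v) hydroxypropyl β-cyclodextrin, pH 10.0 with KOH. Total phase II formalin-induced flinches were counted. Morphine sulfate 2 mg/kg SC served as control. Unbound plasma levels were measured and compared with the rat NaV1.7 IC50.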

[2] = Ratio of unbound plasma concentration in C57BL/6 mouse model of histamine-induced pruritus at 30 mg/kg, po to IC50 for mouse Nav1.7 by whole cell voltage clamp method
Method in brief: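 The formalin arm received 2% formalin subcutaneously into the dorsal hind paw, and total phase II licking and lifting was scored. The pruritus arm was dosed 120 min before histamine (8.15mM, intradermal, nape of neck), and scratch bouts were counted over 0-30 min. Unbound plasma concentration was determined at each dose.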

[3] = Ratio of unbound plasma concentration in Sprague-Dawley rat model of formalin-induced nociception behavior at 30 mg/kg, po to IC50 for rat Nav1.7 by whole cell voltage clamp method
Method in brief: (§1)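 Total phase II formalin-induced flinches were scored. Unbound plasma concentration was determined at each dose and related to the rat NaV1.7 IC50.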

[4] = Half life in rat at 10 mg/kg, po by LC-MS/MS method; type: ADME, organism-based; details: in vivo
Plasma = test: Unbound plasma concentration in Sprague-Dawley rat model of formalin-induced nociception behavior at 30 mg/kg, po; type: ADME, organism-based; details: in vivo; method in brief: as §1

In the case of `N#Cc1cc(C(F)(F)F)ccc1N1CCOc2cc(S(=O)(=O)Nc3nccs3)c(F)cc21`, the Cmax [1] is reported as 950 to 990 nM, the inhibition (Rattus norvegicus) is reported as “Dose-dependent effect” and the Ratio [2] is reported as 6. The Ratio [3] was 1.3, the half-life [4] was 9.8 h and the “Cp(f)” value (Plasma) was 65 nM.
